ChEMBL document CHEMBL1123828, “Carbostyril derivatives having potent beta-adrenergic agonist properties” (J Med Chem, 1987)

Tests used:
[1] = species on record: Rattus norvegicus; assay: The compound was evaluated for its ability to stimulate adenylate cyclase activity; assay type: functional
In short: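 Rat reticulocyte membranes (0.01–0.05 mg protein) incubated 10 min at 32 °C in 50 mM Tris-HCl pH 7.4 with 1.6 mM ATP, 5 mM MgCl2, 1 mM EGTA, 10 mM theophylline, 0.01% BSA, creatine phosphokinase/phosphocreatine, 0.5 mM GTP and varying ligand concentrations. Stopped by boiling with EDTA buffer; cAMP measured by competitive protein binding. Basal and GTP activity subtracted; EC50 from dose-effect analysis.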

[2] = target: Adrenergic receptor beta (Rattus norvegicus, UniProt P18090+P10608+P26255); assay: The compound was evaluated for the inhibition of [125I]cyanopindolol binding to beta adrenergic receptor in rat reticulocyte membrane.; assay type: cell membranes
[3] = species on record: Rattus norvegicus; assay: The compound was evaluated for the intrinsic activity compared to (-)-isoproterenol.; assay type: functional

Row | SMILES | EC50 [1] [nM] | IC50 [2] [nM] | IA [3]
1 | CC(C)(Cc1ccc(I)cc1)NCC(O)c1ccc(O)c2nc(O)ccc12 (centres undefined) | 5.6 | 7.6 | 1.3
2 | CC(C)(Cc1ccccc1)NCC(O)c1ccc(O)c2nc(O)ccc12 (centres undefined) | 6.9 | 3.1 | 1
3 | CC(C)(Cc1ccc(N)cc1)NCC(O)c1ccc(O)c2nc(O)ccc12 (centres undefined) | 14.2 | 22 | 1
4 | CC(C)NCC(O)c1ccc(O)c(O)c1 (single isomer, unassigned; (-)) [ISOPROTERENOL] | 226 | – | 1
5 | CC(C)(Cc1ccc(NC(=O)CBr)cc1)NCC(O)c1ccc(O)c2nc(O)ccc12 (centres undefined) | 8.5 | 5.3 | 1.2
